MBD2 DNA inh – MBD2-methylated oligo binding inhibition; Q9UBB5; TR-FRET, MBD2 binding to methylated oligonucleotide; inhibition, % at 4.4 µM; 370,000 compounds, 0.31% hits; AID 686964; in the data active = inhibition above about 13%
UHRF1 MBD2 ctr – UHRF1 methyl-DNA binding inhibition | Q96T88 | UHRF1 binding to methylated oligo, TR-FRET | inhibition, % at 4.4 µM | 370,000 compounds, 0.75% hits | AID 687016; in the data active = inhibition above about 21%;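 note: UHRF1 SRA domain binding a hemimethylated CpG hairpin DNA probe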
CASP6 VEID inh – caspase-6 (human) enzyme inhibition. P55212. purified caspase-6, Z-VEID-R110 cleavage fluorescence. inhibition, % at 12.5 µM. 350,000 compounds, 0.53% hits;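 active = mean inhibition across replicates at least about 35%, with every replicate also reaching that limit, limit read from the data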
Target sequence (P55212 24-179 limits assumed): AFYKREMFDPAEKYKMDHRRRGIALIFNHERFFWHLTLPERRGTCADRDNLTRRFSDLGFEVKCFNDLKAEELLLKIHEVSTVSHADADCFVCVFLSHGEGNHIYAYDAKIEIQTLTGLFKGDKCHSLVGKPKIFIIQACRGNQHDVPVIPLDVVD
Target sequence (P55212 194-293 limits assumed): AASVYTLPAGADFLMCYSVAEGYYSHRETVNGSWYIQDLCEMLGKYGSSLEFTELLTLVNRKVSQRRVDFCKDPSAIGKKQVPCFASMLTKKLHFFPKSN
NSD2 inh – blocks human histone methyltransferase NSD2; O96028; NSD2 peptide methylation, AlphaScreen, 120 min; inhibition, % at 12.5 µM; 310,000 compounds, 0.54% hits; AID 743445; in the data active = inhibition above about 50%
TDP2 inh – blocks human TDP2 phosphodiesterase activity | O95551 | recombinant TDP2, T5PNP hydrolysis, p-nitrophenol absorbance 415 nm | inhibition, % at 12.8 µM | AID 720702 | 370,000 compounds, 0.34% hits;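 active = inhibition above the mean of all tested compounds plus 3 SD, set per campaign, cut at about 25% in these data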
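System: recombinant human TDP2 / Amount: 120 nM TDP2 per well / Also added: 5 mM T5PNP chromogenic substrate / Doses: 12.8 µM single point, 1% DMSO / Incubation: 2 h at 37 °C / Detection: p-Nitrophenol epi absorbance / Evaluation: % inhibition relative to enzyme-containing and enzyme-free wells / Repeats: singlicate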
LEDGF integ inh – blocks HIV-1 LEDGF/p75-dependent DNA integration; TR-FRET IN-LEDGF/p75 DNA integration, Eu/Cy5; inhibition, % at 3.7 µM; 370,000 compounds, 0.64% hits;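 active = inhibition above the screen-wide mean plus 3 SD, cut at about 13% in these data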;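 note: signal is the Cy5 over europium emission ratio at 671 and 618 nm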
TDP2 confirm – confirmation of human TDP2 inhibitors. shares compounds with TDP2 inh. AID 743263. 1,100 compounds, 22% hits. inhibition, % at 12.8 µM. recombinant human TDP2, absorbance read-out; in the data active = inhibition above about 25%
Each line names hits and unclear results; the compound was inactive in the other large screens (follow-up assays come after a bar, where shown). An excerpt weighted towards active compounds, which were near 1.8% of everything screened.

Cc1nc2c3ccccc3nc(NNC(=O)CCC(=O)N3CCC(C)CC3)n2n1	TDP2 inh 29 | TDP2 confirm inactive
COc1ccc(NC(=S)N2CCC(NC(=O)c3cccc(C)c3)CC2)cc1	TDP2 inh 29 | TDP2 confirm inactive
Cc1c(O)ccc2c(CC(=O)N[C@@H](Cc3ccc(O)cc3)C(=O)O)cc(=O)oc12	TDP2 inh 31 | TDP2 confirm inactive
O=C(Nc1cccc(F)c1)N1[C@@H]2CNC[C@H]1C2c1ccc(-c2cccnc2)cc1 (stereo partly drawn)	none (no result: MBD2 DNA inh, UHRF1 MBD2 ctr, NSD2 inh, TDP2 inh, LEDGF integ inh)
CCCCCN(C(=O)CCC(=O)OCC(=O)NCc1cccc(OC)c1)c1c(N)n(CCCC)c(=O)[nH]c1=O	TDP2 inh 75 | TDP2 confirm inactive
Cc1oc(-c2ccccc2F)nc1CS(=O)(=O)CC(=O)NC(C)CCc1ccccc1 (stereo not drawn)	TDP2 inh 27 | TDP2 confirm inactive
COc1ccccc1/C=C/c1nc(S(=O)(=O)c2ccccc2)c(N2CCC(C(N)=O)CC2)o1	TDP2 inh 26 | TDP2 confirm inactive
Clc1cccc(Cc2c(-c3cccc(Br)c3)nc3ccc(Cl)cn23)c1	none (no result: NSD2 inh)
O=C(C[C@H]1C[C@H]2c3cc(NC(=O)NC4CCCCC4)ccc3O[C@H]2[C@@H](CO)O1)NCCc1ccccc1	none (no result: MBD2 DNA inh, UHRF1 MBD2 ctr, NSD2 inh, TDP2 inh, LEDGF integ inh)
O=C1C(Cl)=C(NCc2ccco2)C(=O)c2ccccc21	CASP6 VEID inh 99, NSD2 inh 71, TDP2 inh 35 | TDP2 confirm inactive
COCCN1C=C2C(=O)C(C)(OC(=O)C3CCCC3)C(=O)C(c3ccccc3)=C2C=C1CCCC(=O)OC (stereo not drawn)	TDP2 inh 30 (no result: NSD2 inh) | TDP2 confirm inactive
Fc1ccc(NC(=S)Nc2cccc3ccccc23)cc1	none
O=C(NCc1ccc(F)cc1)[C@H]1C[C@H]2C(=O)N3CCC[C@H]3C(=O)N2[C@H]1c1cccc(OCCO)c1	none (no result: MBD2 DNA inh, UHRF1 MBD2 ctr, NSD2 inh, TDP2 inh, LEDGF integ inh)
Cc1ccc(CN2CCN(c3ccccc3)CC2)o1	TDP2 inh 26 | TDP2 confirm inactive
CC1CCCCC1NCC#CCOc1ccc(Cl)cc1 (stereo not drawn)	none
COc1ccc(NC(=O)N(C)C[C@@H]2Oc3c(NC(=O)Nc4ccc(F)cc4)cccc3C(=O)N([C@@H](C)CO)C[C@H]2C)cc1	none (no result: MBD2 DNA inh, UHRF1 MBD2 ctr, NSD2 inh, TDP2 inh, LEDGF integ inh)
CC(C)NC(=O)N1C[C@@H]2[C@H](c3ccccc31)[C@H](CO)N2C(=O)c1cccnc1	none (no result: MBD2 DNA inh, UHRF1 MBD2 ctr, NSD2 inh, TDP2 inh, LEDGF integ inh)
Cc1cccc(NC(=S)Nc2cccc3ccccc23)c1	TDP2 inh 25 | TDP2 confirm inactive
O=C1Nc2ccccc2C1=Nc1cccc(Cl)c1	none
Fc1ccccc1/C=N/Nc1nn[nH]n1	none (no result: CASP6 VEID inh)
Cc1ccc(CN2CCC[C@]3(N[C@H](c4ccccc4)[C@@H]4C(=O)N(Cc5ccccc5)C(=O)[C@@H]43)C2=O)cc1	none (no result: NSD2 inh)
COc1ccc2c3c(n(C)c2c1)[C@H](CO)N(C(=O)Cc1ccccn1)CC31CN(C)C1	none (no result: MBD2 DNA inh, UHRF1 MBD2 ctr, NSD2 inh, TDP2 inh, LEDGF integ inh)
CCN1CCN(CC#CCOc2ccccc2OC)CC1	TDP2 inh 29 | TDP2 confirm inactive
Cc1ccccc1CC(=O)N1CCN(C(=O)c2ccco2)CC1	none
C[C@@H]1CN([C@@H](C)CO)C(=O)c2cc(-c3ccccc3F)cnc2O[C@H]1CN(C)Cc1ccccc1	none (no result: MBD2 DNA inh, UHRF1 MBD2 ctr, NSD2 inh, TDP2 inh, LEDGF integ inh)
C[C@@H]1CN([C@@H](C)CO)C(=O)c2cc(C#Cc3ccc(F)cc3)cnc2O[C@H]1CN(C)S(C)(=O)=O	none (no result: MBD2 DNA inh, UHRF1 MBD2 ctr, NSD2 inh, TDP2 inh, LEDGF integ inh)
COc1cc(C)ccc1OCC(=O)OCC(=O)c1cc(C)n(CC2CCCO2)c1C (stereo not drawn)	none
Cc1nc2scc(C)n2c(=O)c1S(=O)(=O)NCc1ccc(F)cc1	TDP2 inh 25 | TDP2 confirm inactive
O=C(NCC(O)c1ccc([N+](=O)[O-])cc1)Nc1ccccc1 (stereo not drawn)	none
CCOC(=O)C1=C(COC(=O)c2sccc2C)NC(=O)NC1C (stereo not drawn)	none
O=C(Nc1cccc(F)c1)N1CC(=O)N2[C@H](CO)[C@H](c3ccc(-c4ccc(F)cc4)cc3)[C@@H]2C1	none (no result: MBD2 DNA inh, UHRF1 MBD2 ctr, NSD2 inh, TDP2 inh, LEDGF integ inh)
COc1cc(/C=C/C(=O)OCC(=O)Nc2cc(C)on2)ccc1OCC#N	TDP2 inh 26 | TDP2 confirm inactive
CC(=O)c1ccc(NC(=O)N2CCc3ccccc3C2)cc1	TDP2 inh 27 (no result: NSD2 inh) | TDP2 confirm inactive

Compound activity (PubChem)
